Source: publication PMC7790123 (Psychopharmacology, 2020)

Key:
[1] = Drug concentration in free plasma and CSF after dosing; type: in vivo, rat; conditions: for Drug Concentration CSF: 15 mg/kg ip
How it was run: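 After 1 h acclimation, rats received vehicle or test compound, suspended in 0.1% Tween80, 0.1% silicone antifoam and 1% methylcellulose in water, given ip at 5 mL/kg. At 1 or 4 h, rats were anaesthetised with isoflurane and sampled. Blood was spun at 2000 g, 4°C, 10 min for plasma. CSF and plasma were stored at −80°C, then compound levels were measured by LC-MS/MS.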

[2] = tested on: rats; test: Attentional set-shifting task; type: in vivo, rat; conditions: 15 mg/kg ip, male rats, dosed 1 h before testing, vs vehicle
How it was run: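 Rats were handled 1 min at least three times in the week before testing. The test compound was suspended in 0.1% Tween80, 0.1% silicone antifoam and 1% methylcellulose in water and given ip at 5 mL/kg, 1 h before testing. Over four days: pre-habituation, habituation, training, then a single test of seven discriminations (SD, CD, CDR, ID, IDR, ED, EDR). The first four trials were unscored; criterion was six consecutive correct. Analysis: two-way repeated-measures ANOVA with Tukey post hoc.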

[3] = molecular target: T1, COMT (Rattus norvegicus, UniProt P22734); test: Frontal cortex microdialysis: DA, HVA and DOPAC in extracellular fluid; type: in vivo; conditions: 20 min samples for 2 h after dosing, vs vehicle
T1 sequence (P22734 44-264 limits assumed): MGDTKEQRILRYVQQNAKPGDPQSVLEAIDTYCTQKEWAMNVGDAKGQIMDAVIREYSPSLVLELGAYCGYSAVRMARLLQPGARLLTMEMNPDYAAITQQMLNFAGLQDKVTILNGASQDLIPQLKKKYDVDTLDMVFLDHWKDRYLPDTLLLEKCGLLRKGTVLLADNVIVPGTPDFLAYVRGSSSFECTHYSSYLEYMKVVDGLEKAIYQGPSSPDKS

[4] = male, rat, plasma (free, unbound concentration), intraperitoneal, 15 mg/kg

Cc1ccc(C(=O)c2cc(O)c(O)c([N+](=O)[O-])c2)cc1 [Tolcapone, tolcapone]
Drug Concentration CSF ([1]; female rats, 4 h): BLQ
Drug Concentration CSF ([1]; male rats, 1 h): BLQ
Drug Concentration CSF ([1]; male rats, 4 h): BLQ
concentration at 4 h ([1]; female, rat, plasma (free, unbound concentration), intraperitoneal, 15 mg/kg): 10 nM
concentration at 1 h [1, 4]: 35 nM
concentration at 4 h [1, 4]: 4 nM
ASST performance (trials to criterion), ED stage [2]: improved ED stage performance
extracellular DOPAC concentration, frontal cortex [3]: significantly increased DOPAC for the 40–120-min time points
extracellular HVA concentration, frontal cortex [3]: significantly decreased HVA for the 40–120-min time points
